# Source: ChEMBL document CHEMBL1828539, “Development of a novel furocoumarin derivative inhibiting NF-κB dependent biological functions: design, synthesis and biological effects” (Eur J Med Chem, 2011)
# Activity calls are given as the source filed them. No cut-off for these calls is given here.
# Key:
# [1] = Inhibition of reconstituted NF-KB p50-p65 heterodimer/DNA interaction after 20 mins by EMSA
# Outline: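 p50 (10 ng) plus p65 (10 ng) human NF-κB proteins preincubated 20 min at room temperature with varying compound concentrations in buffer TF, 5% glycerol, 1 mM DTT. 0.25 ng 32P-labeled NF-κB site oligo then added for a further 20 min. Bound and free probe separated on 6% native polyacrylamide gel (0.25× TBE, 200 V); autoradiography.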
# [2] = Inhibition of NF-KB p50 subunit/DNA interaction after 20 mins by EMSA
# Outline: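 Human NF-κB p50 protein (10 ng) preincubated 20 min at room temperature with varying compound concentrations in buffer TF plus 5% glycerol, 1 mM DTT. Then 0.25 ng 32P-labeled double-stranded NF-κB consensus oligo (5'-CGC TGG GGA CTT TCC ACG G-3') added for 20 min more. Complexes resolved on 6% polyacrylamide gel in 0.25× TBE at 200 V; autoradiography.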
# IB3-1 [3] = assay: Inhibition of NFkappa B in human IB3-1 cells assessed as inhibition of TNF-alpha-induced IL8 mRNA accumulation at 10 uM after 24 hrs by RT-PCR analysis relative to control; format: cell-based
# Outline: (§1)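 IB3-1 CF bronchial cells (ΔF508/W1282X, adeno12/SV40-immortalized) grown in LHC-8 with 5% FBS, without gentamycin, at 37 °C. Exposed to compound and TNF-α (80 ng/ml) for 24 h. Total RNA extracted with TRIzol, oligo(dT)-primed AMV reverse transcription, then 40-cycle real-time PCR with IL-8 primers. IL-8 mRNA expressed relative to uninduced IB3-1 cells; n = 3.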
# IB3-1 [4] = assay: Inhibition of NFkappa B in human IB3-1 cells assessed as inhibition of TNF-alpha-induced IL8 protein release at 10 uM after 24 hrs relative to control; format: cell-based
# Outline: (§2)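 IB3-1 CF cells in LHC-8 with 5% FBS treated 24 h with compound plus TNF-α (80 ng/ml). IL-8 released into the culture supernatant measured by singleplex bead immunoassay (Bio-Plex): sample incubated with anti-IL-8 beads, then detection antibody, then streptavidin-phycoerythrin, read against cytokine standards as pg/ml; n = 3.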
# IB3-1 [5] = assay: Inhibition of NFkappa B in human IB3-1 cells assessed as inhibition of TNF-alpha-induced IL8 mRNA accumulation at 30 uM after 24 hrs by RT-PCR analysis relative to control; format: cell-based; outline: as §1
# IB3-1 [6] = assay: Inhibition of NFkappa B in human IB3-1 cells assessed as inhibition of TNF-alpha-induced IL8 protein release at 30 uM after 24 hrs relative to control; format: cell-based; outline: as §2
# IB3-1 [7] = assay: Inhibition of NFkappa B in human IB3-1 cells assessed as inhibition of TNF-alpha-induced IL8 mRNA accumulation at 50 uM after 24 hrs by RT-PCR analysis relative to control; format: cell-based; outline: as §1
# IB3-1 [8] = assay: Inhibition of NFkappa B in human IB3-1 cells assessed as inhibition of TNF-alpha-induced IL8 protein release at 50 uM after 24 hrs relative to control; format: cell-based; outline: as §2
Compound,inhibition [1],inhibition [2],inhibition (IB3-1 [3]),inhibition (IB3-1 [4]),inhibition (IB3-1 [5]),inhibition (IB3-1 [6]),inhibition (IB3-1 [7]),inhibition (IB3-1 [8])
Cc1c(CC(=O)N[C@@H](Cc2ccccc2)C(=O)O)c(=O)oc2cc3occ(C(C)(C)C)c3cc12,Active,Active,,,,,,
Cc1c(CC(=O)NC(Cc2ccccc2)C(=O)O)c(=O)oc2c(C)c3occ(C(C)(C)C)c3cc12 (racemic),Active,,inactive,inactive,Active,Active,Active,Active
Cc1c(CC(=O)NC(Cc2ccccc2)C(=O)O)c(=O)oc2cc3occ(C(C)(C)C)c3cc12 (racemic),Active,Active,,,,,,
